The record followed here is ChEMBL document CHEMBL1125193, “3-(5-Alkyl-4-hydroxy-3-methoxy-1-naphthalenyl)-2-methyl-2-propenoic acids as orally active inhibitors of IL-1 generation” (J Med Chem, 1991).

Usually Inhibition stands for how much of the control response was suppressed. Low values mean little suppression, high ones strong suppression. The term AUC denotes the area under the concentration-time curve, a measure of exposure. High values mean more exposure, low ones less exposure. One may read the pIC50 as the negative decadic logarithm of the IC50, by convention in mol/L. Read a high pIC50 as a small IC50. The term half-life denotes how long it takes for the measured level to halve. Higher therefore signals slow loss. What is called inhibition in vivo is the relative decrease from the control value, in per cent. Read a high inhibition in vivo as a strong effect.

In data set [1] the test system is Rattus norvegicus. The data set is described as follows: Percent inhibition was measured by in vivo by air pouch model on five rats by local administration at 100 uM. It counts as functional. The gist of the method: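 Rat CMC-LPS air-pouch model, 5 rats per group. Compound dissolved in 5% EtOH-RPMI 1640 with 30% heat-inactivated autologous serum, given locally to 100 μM final exudate concentration at 30 min before and just before LPS. Exudate collected 4 h after LPS; IL-1 by LAF assay against recombinant human IL-1α standard.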

The test system of data set [2] is Rattus norvegicus. The data set can be described thus: Percent inhibition was measured in vivo by air pouch model on five rats by oral administration at 200 uM. It counts as functional. In outline:
(§1)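 Rat CMC-LPS air-pouch model, 5 rats per group. Compound given orally in 0.5% methyl cellulose 2 h before LPS at 200, 50 or 25 mg/kg. Exudate collected 4 h after LPS; extra- and intracellular IL-1 by LAF assay against recombinant human IL-1α standard.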

Data set [3] is described as follows: Area under curve was measured from the graph obtained from concentration Vs time after oral administration to male F344 rats. Type of data set: ADME, organism-based. The settings on record: F344, rat, in vivo. In outline: (§2)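 Plasma AUC over 0-4 h from concentration-time course after a single oral dose of 50 mg/kg to male F344 rats; mean ± SEM, 2-3 rats per compound.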

For data set [4], the species on record is Rattus norvegicus. The data set is described as follows: Concentration to inhibit rat macrophase […] (IL 1 Generation). It counts as functional. In outline: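 Rat (Fisher) peritoneal macrophages elicited by i.p. 2.5% glycogen and harvested after 4 days. Adherent cells (0.5 × 10^6/well, RPMI 1640 + 1% heat-inactivated normal rat serum, 1.5 h at 37 °C) cultured 4 h with LPS 1 ng/mL ± compound. Intracellular IL-1 by LAF assay against recombinant human IL-1α standard; IC50 by least squares, mean of duplicates.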

The nature of data set [5]: Half life was measured as time taken to reach the half of the initial dose in the blood after oral administration to male F344 rats. To be noted: F344, rat. It counts as ADME, organism-based. In outline: (§3)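 Plasma half-life after a single oral dose of 50 mg/kg to male F344 rats; mean ± SEM, 2-3 rats per compound.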
The species named for a further data set is Homo sapiens. The data set is described as follows: Concentration to inhibit human monocyte in blood (IL 1 Generation). Type of data set: functional. The gist of the method: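 Human monocytes stimulated with LPS ± compound; IL-1 by LAF assay, quantified against a recombinant human IL-1 standard curve. IC50 by least-squares method, mean of two or more experiments.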

The species entered for data set [6] is Rattus norvegicus. The data set can be described thus: Percent inhibition was measured on untreated rat paw at different dosage forms. Type of data set: functional. In outline: (§4)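 Rat adjuvant arthritis. Compound given orally once daily from first day of adjuvant treatment at 12.5-100 mg/kg. Adjuvant-untreated paw swelling measured by plethysmometer on day 15; inhibition versus control. Mean ± SEM of 6-10 animals.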

The species entered for data set [7] is Rattus norvegicus. The data set is described as follows: Percent swelling was measured on untreated rat paw at different dosage forms. It counts as functional. In outline: as §4
The test system of data set [8] is Rattus norvegicus. The data set is described as follows: Percent swelling was measured on untreated rat paw at a dose of 100 mg/kg. It counts as functional. The gist of the method:
as §4

For data set [9], the system named is Rattus norvegicus. The data set is described as follows: Percent swelling was measured on untreated rat paw at a dose of 25 mg/kg. Type of data set: functional. The gist of the method: as §4
The subject of data set [10] is Rattus norvegicus. The data set can be described thus: Percent inhibition was measured in vivo by air pouch model on five rats by oral administration at 50 uM. It counts as functional. To be noted: in the assay text read “50 mg/kg” for “50 uM”. The gist of the method: as §1
In data set [11] the test system is Rattus norvegicus. The data set is described as follows: Percent swelling was measured on untreated rat paw at a dose of 12.5 mg/kg. Type of data set: functional. The gist of the method: as §4
For data set [12], the system named is Rattus norvegicus. The data set is described as follows: Percent inhibition was measured on untreated rat paw at a dose of 25 mg/kg. It counts as functional. In outline:
as §4

Data set [13] concerns Rattus norvegicus. The data set can be described thus: Percent inhibition was measured on untreated rat paw at a dose of 12.5 mg/kg. Type of data set: functional. The gist of the method:
as §4

The nature of data set [14]: Half life was measured as time taken to reach the half of the initial dose in air pouch exudate after oral administration to male F344 rats. Type of data set: ADME, organism-based. To be noted: F344, rat. In outline:
(§5)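 Male F344 rats given 50 mg/kg orally; drug measured in air-pouch exudate, with concentration at 6 h post-dose and exudate half-life derived; mean ± SEM of 5 rats.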

Data set [15] has as its system Rattus norvegicus. The data set is described as follows: Percent inhibition was measured in vivo by air pouch model on five rats by oral administration at 25 uM. It counts as functional. The settings on record: in the assay text read “25 mg/kg” for “25 uM”. In outline: as §1
In data set [16] the test system is Rattus norvegicus. The data set is described as follows: Percent swelling was measured on untreated rat paw at a dose of 50 mg/kg. Type of data set: functional. The gist of the method:
as §4

The test system of data set [17] is Rattus norvegicus. The data set can be described thus: Percent inhibition was measured on untreated rat paw at a dose of 50 mg/kg. Type of data set: functional. In outline:
as §4

A short description of data set [18]: C6h was measured as concentration obtained after 6 hr of oral administration in air pouch exudate after oral administration to male F344 rats. Type of data set: ADME, organism-based. To be noted: F344, rat, read-out: C6h. The gist of the method: as §5
In data set [19] the test system is Rattus norvegicus. The data set is described as follows: Percent inhibition was measured on untreated rat paw at a dose of 100 mg/kg. It counts as functional. In outline: as §4
Data set [20] can be described thus: Area under curve was measured from the graph obtained from concentration Vs time. It counts as ADME. In outline: as §2
Data set [21] is described as follows: Half life was measured as time taken to reach the half of the initial dose in the blood. It counts as ADME, tissue-based. The gist of the method:
as §3

Data set [22] in a line: C6h was measured as concentration obtained after 6 hr of oral administration in air pouch exudate. It counts as ADME. The settings on record: read-out: C6h. The gist of the method: as §5
A short description of data set [23]: Half life was measured as time taken to reach the half of the initial dose in air pouch exudate. Type of data set: ADME. The gist of the method:
as §5

The mark [24] stands for this setting: in the assay text read “at 200 mg/kg” for “at 200 uM”.
Where [25] appears, read: in the assay text read “200 mg/kg” for “200 uM”.

pIC50: −log10 of the molar value.

For the compound `CCc1cccc2c(/C=C(\C)C(=O)O)cc(OC)c(O)c12`, the Inhibition amounted to 85% in the data set on Rattus norvegicus [1] and 36% in the data set on Rattus norvegicus [2] (setting [24]). This compound also had an AUC in [3] of 108 µg·h/mL. In addition, the pIC50 is 5.70 in the data set listed under Rattus norvegicus [4] and 5.32 in the data set listed under Homo sapiens. In data set [5], the half-life was 0.44 h.
The compound `COc1ccc2c(c1)c(CC(=O)O)c(C)n2C(=O)c1ccc(Cl)cc1` [INDOMETHACIN] yielded an Inhibition in the data set filed under Rattus norvegicus [6] of 47.8%. This compound showed a Swelling in the data set listed under Rattus norvegicus [7] of 28.8%.
Regarding `CCc1cccc2c(/C=C(/C)C(=O)O)cc(OC)c(O)c12`, the Swelling with Rattus norvegicus [8] is listed as 26.8%; in the data set with Rattus norvegicus [9], 36.4%; in the data set on Rattus norvegicus [11] it was 44.1%; in the data set on Rattus norvegicus [16], 33.8%. Moreover, the Inhibition in the data set on Rattus norvegicus [1] is on record as 94%; with Rattus norvegicus [2] (setting [25]), 91%; with Rattus norvegicus [10] it was 65%; in the data set on Rattus norvegicus [15], 40%. For the same compound, in the data set on Rattus norvegicus [12], the inhibition in vivo at 25 mg/kg came out at 34.1%. The compound further had an area under the curve (AUC) in [3] of 418 µg·h/mL. For the same compound, the negative logarithm of the IC50 (pIC50) in the data set filed under Rattus norvegicus [4] is 5.85; in the data set filed under Homo sapiens, 5.52. In addition, the half-life in [5] was 1.72 h; in data set [14] it was 4.15 h. Besides, the inhibition in vivo at 12.5 mg/kg in the data set with Rattus norvegicus [13] came to 20.1%. In addition, the inhibition in vivo at 50 mg/kg with Rattus norvegicus [17] turned out to be 38.8%. In addition, the concentration at 6 h in data set [18] amounted to 8760 ng/mL. In addition, in the data set with Rattus norvegicus [19], the inhibition in vivo at 100 mg/kg was 51.4%.
As for `CCCc1cccc2c(/C=C(\C)C(=O)O)cc(OC)c(O)c12`, the results for the Inhibition in the data set on Rattus norvegicus [1], with Rattus norvegicus [2] (setting [24]) and in the data set with Rattus norvegicus [10] were 91%, 67% and 4%, respectively. In data set [3], this compound displayed an area under the curve (AUC) of 60.4 µg·h/mL. Besides, the negative logarithm of the IC50 (pIC50) in the data set filed under Rattus norvegicus [4] and in the data set listed under Homo sapiens was 6.00 in each case. Besides, the half-life in data set [5] was 1.07 h.
With `CCCc1cccc2c(/C=C(/C)C(=O)O)cc(OC)c(O)c12`, the Swelling amounted to 25.6% in the data set on Rattus norvegicus [8], 50.8% with Rattus norvegicus [9], 45.8% in the data set with Rattus norvegicus [11] and 29.5% in the data set on Rattus norvegicus [16]. For the same compound, the Inhibition in the data set with Rattus norvegicus [1] amounted to 87%; in the data set on Rattus norvegicus [2] (setting [25]), 86%; in the data set with Rattus norvegicus [10] it was 33%. The compound further yielded an area under the curve (AUC) in data set [20] of 189 µg·h/mL. Moreover, in the data set on Rattus norvegicus [12], the inhibition in vivo at 25 mg/kg amounted to 8%. For the same compound, the half-life is 1.07 h in [21] and 2.05 h in [23]. In addition, the results for the pIC50 in the data set filed under Rattus norvegicus [4] and in the data set listed under Homo sapiens were 5.96 and 6.00, respectively. In [22], the concentration at 6 h came out at 1940 ng/mL. This compound also gave an inhibition in vivo at 12.5 mg/kg in the data set on Rattus norvegicus [13] of 17%. Also, the inhibition in vivo at 50 mg/kg in the data set with Rattus norvegicus [17] is 46.6%. In the data set with Rattus norvegicus [19], this compound had an inhibition in vivo at 100 mg/kg of 53.6%.
